In ChEMBL document CHEMBL4325822, “Discovery of a tetrazolyl β-carboline with in vitro and in vivo osteoprotective activity under estrogen-deficient conditions” (Medchemcomm, 2018):
Calls of active or inactive are those of the source. The calls are words filed in the database; no cut-off is given here.

What was measured:
Calvarial osteoblast [1] = test: Osteogenic activity in Sprague-Dawley rat calvarial osteoblasts assessed as mineralized nodule formation at 100 pM after 21 days by alizarin red-S staining based colorimetric method; format: functional
Summary of the method: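 Osteoblasts at 10,000–15,000 cells/cm² in duplicate plates, 21 days in differentiation medium, medium changed every 48 h. Cells fixed in 4% PFA, stained with alizarin red-S (40 mM, pH 4.5, 30 min) and photographed. Stain extracted with 10% acetic acid, pH brought to 4.5 with ammonium hydroxide, read at 405 nm, normalized to cell number.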

[2] = Increase in BMP2 mRNA expression in Sprague-Dawley rat calvarial osteoblasts at 100 pM by RT-PCR method relative to control; format: functional, Calvarial osteoblast
Summary of the method: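 Primary calvarial osteoblasts were lysed in TRIzol after treatment, and total RNA was extracted. Transcripts were quantified by real-time PCR using the comparative CT (ΔΔCT) method.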

[3] = Increase in Runx2 mRNA expression in Sprague-Dawley rat calvarial osteoblasts at 100 pM by RT-PCR method relative to control; format: functional, Calvarial osteoblast
Calvarial osteoblast [4] = test: Increase in Runx2 protein expression in Sprague-Dawley rat calvarial osteoblasts at 100 pM after 48 hrs by Western blot analysis; format: functional, cell-based
Summary of the method: (§1)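 Rat calvarial osteoblasts (pooled 1–2-day pups, collagenase/dispase digests) at 60–70% confluence treated 48 h. Whole-cell lysates immunoblotted with primary antibody overnight at 4 °C, then HRP secondary, with ECL detection. Densitometry gives fold change normalized to β-actin versus untreated cells. Mean ± SEM of three independent experiments.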

Calvarial osteoblast [5] = test: Increase in OCN protein expression in Sprague-Dawley rat calvarial osteoblasts at 100 pM after 48 hrs by Western blot analysis; format: functional, cell-based; summary of the method: as §1
Calvarial osteoblast [6] = test: Induction of osteoblast proliferation in Sprague-Dawley rat calvarial osteoblasts at 0.000001 to 1 uM after 48 hrs BrdU incorporation assay; format: functional, cell-based
Summary of the method: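 2 × 10³ cells/well in duplicate plates, one for cell number and one for BrdU. Cells treated 48 h in differentiation medium, then BrdU added for a further 24 h. Fixed cells get anti-BrdU (1 h RT), then peroxidase secondary (30 min), TMB (30 min, dark), stop, read at 450 nm. Result given as BrdU(+) osteoblasts, % of total.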

[7] = Antioxidant activity assessed as DPPH radical scavenging activity at 250 ug/ml after 30 mins by spectrophotometric method relative to control; format: functional
Summary of the method: (§2)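 The compound was serially diluted from 1000 to 1.95 µg·ml⁻¹ and mixed 1:1 with DPPH in methanol. After 30 min at room temperature, absorbance was read at 517 nm. Scavenging (%) = [(Abc − Abs)/Abc] × 100, where Abc is DPPH without compound.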

[8] = Antioxidant activity assessed as DPPH radical scavenging activity at 1.95 ug/ml after 30 mins by spectrophotometric method relative to control; format: functional; summary of the method: as §2
[9] = Antioxidant activity assessed as DPPH radical scavenging activity at 3.9 ug/ml after 30 mins by spectrophotometric method relative to control; format: functional; summary of the method: as §2
[10] = Antioxidant activity assessed as DPPH radical scavenging activity after 30 mins by spectrophotometric method; format: functional; summary of the method: as §2
[11] = Antioxidant activity assessed as SNP-induced nitric oxide free radical scavenging activity at 250 ug/ml after 150 mins by Griess reagent based method relative to control; format: functional
Summary of the method: (§3)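 Serial dilutions (1000 to 1.95 µg·ml⁻¹) were mixed with sodium nitroprusside (10 mM) and incubated 150 min. An equal volume of Griess reagent was added, and absorbance was read at 546 nm. Percentage scavenging was calculated relative to the control without compound.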

[12] = Antioxidant activity assessed as SNP-induced nitric oxide free radical scavenging activity at 1000 ug/ml after 150 mins by Griess reagent based method relative to control; format: functional; summary of the method: as §3
Calvarial osteoblast [13] = test: Osteoprotective activity in Sprague-Dawley rat calvarial osteoblasts assessed as reduction in TNFalpha-induced apoptosis at 100 pM after 24 hrs by Annexin V/propidium iodide staining based FACS analysis relative to control; format: functional; set-up: scale not given: the % may be the effect or the level left
Summary of the method: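 Osteoblasts at 50–60% confluence, serum-withdrawn 3 h. Then 24 h with TNFα in α-MEM with 0.5% FBS, with 10 nM E2 as comparator. Annexin-V-FITC/PI staining, analysed by flow cytometry.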

Rattus norvegicus [14] = test: Antiosteoporotic activity in Sprague-Dawley rat model of OVX-induced bone loss assessed as restoration of bone mineral density loss in femur bone at 1 to 5 mg/kg po via gavage for 12 weeks by microcomputed tomographic analysis relative to control; format: functional
Summary of the method: (§4)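 Adult female Sprague-Dawley rats were ovariectomized and left 12 weeks to become osteopenic. They then received 12 weeks of once-daily oral gavage (1% gum acacia vehicle) or subcutaneous estradiol, five days a week. Femurs were collected at sacrifice and scanned by micro-CT for BMD and trabecular microarchitecture. Ten rats per group; mean ± SEM.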

Rattus norvegicus [15] = test: Antiosteoporotic activity in Sprague-Dawley rat model of OVX-induced bone loss assessed as protection against microarchitectural deterioration by measuring trabecular separation at 1 mg/kg, po via gavage for 12 weeks by microcomputed tomographic analysis (reference value: 1.31 +/- 0.06 millimeter); format: functional; summary of the method: as §4
Rattus norvegicus [16] = test: Antiosteoporotic activity in Sprague-Dawley rat model of OVX-induced bone loss assessed as protection against microarchitectural deterioration by measuring trabecular number at 5 mg/kg, po via gavage for 12 weeks by microcomputed tomographic analysis (reference value: 0.56 +/- 0.06 /millimeter); format: functional; summary of the method: as §4
Rattus norvegicus [17] = test: Antiosteoporotic activity in Sprague-Dawley rat model of OVX-induced bone loss assessed as increase in mineralization at 1 to 5 mg/kg, po via gavage for 12 weeks measured 18 days post last dose by alizarin red-S staining based assay relative to control; format: functional
Summary of the method: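 After 12 weeks of in vivo treatment of ovariectomized rats, femoral bone marrow was flushed. It was cultured 18 days in differentiation medium (10 nM dexamethasone, 10 mM β-glycerophosphate, 50 µg·mL⁻¹ ascorbic acid). Mineralized nodules were stained with alizarin red-S, and the stain was extracted for quantitation.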

Rattus norvegicus [18] = test: Antiosteoporotic activity in Sprague-Dawley rat model of OVX-induced bone loss assessed as decrease in serum CTX level at 1 to 5 mg/kg, po via gavage for 12 weeks by ELISA; format: functional, organism-based
Summary of the method: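 Ovariectomy model as above: 12 weeks of osteopenia, then 12 weeks of daily gavage or subcutaneous estradiol. Serum was separated at autopsy, and CTX and PINP were measured by ELISA kits.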

[19] = Hepatotoxicity in Sprague-Dawley rat model of OVX-induced bone loss assessed as morphological changes in liver at 1 to 5 mg/kg, po via gavage for 12 weeks by hematoxylin and eosin staining based assay; format: toxicity, organism-based; details: in vivo, 2016 h
Summary of the method: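 Liver samples from ovariectomized rats after 12 weeks of treatment were dehydrated in isopropanol, cleared in xylene and paraffin-embedded. Transverse 5 µm sections were stained with hematoxylin and eosin and imaged.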

[20] = Toxicity in Sprague-Dawley rat model of OVX-induced bone loss assessed as luminal area at 1 mg/kg, po via gavage for 12 weeks (reference value: 0.01 +/- 0.0004 mm2); format: organism-based; details: in vivo, 2016 h
[21] = Toxicity in Sprague-Dawley rat model of OVX-induced bone loss assessed as luminal epithelial height at 1 mg/kg, po via gavage for 12 weeks (reference value: 27.29 +/- 0.96 umeter); format: organism-based; details: in vivo, 2016 h
[22] = Toxicity in Sprague-Dawley rat model of OVX-induced bone loss assessed as uterine weight at 5 mg/kg, po via gavage for 12 weeks (reference value: 0.12 +/- 0.02 g); format: organism-based; details: in vivo, 2016 h

For `CCOC(=O)c1cc2c([nH]c3ccccc32)c(C(c2nnnn2C(C)(C)C)N2CCN(C)CC2)n1` (configuration not stated), which Activity (Calvarial osteoblast [1]) is on record?
The Activity was 70%.

What about the “fold change (FC)” value [2] of the same molecule?
Its value is 1.8 - 4.6.

And the “fold change (FC)” value [3]?
Its value is 1.8 - 4.6.

And the Activity (Calvarial osteoblast [4])?
Its Activity is “Active”.

What about the Activity (Calvarial osteoblast [5]) of the same molecule?
The Activity was “Active”.

And the Activity (Calvarial osteoblast [6])?
Its Activity is “Active”.

What about the Activity [7] of the same molecule?
The Activity was 37.8%.

What about the Activity [8] of the same molecule?
The Activity was 3.34%.

And the Activity [9]?
Its Activity is 3.82%.

And the Activity [10]?
The Activity was “Dose-dependent effect”.

And the Activity [11]?
The Activity was 30.7%.

What about the Activity [12] of the same molecule?
Its Activity is 19.3%.

What about the Activity (Calvarial osteoblast [13]) of the same molecule?
The Activity was 47%.

What about the Activity (Rattus norvegicus [14]) of the same molecule?
The Activity was 46%.

What about the Activity (Rattus norvegicus [15]) of the same molecule?
The Activity was 0.73 mm.

And the Activity (Rattus norvegicus [16])?
The Activity was 1.38 /millimeter.

What about the “fold change (FC)” value (Rattus norvegicus [17]) of the same molecule?
Its value is 1.4 - 1.5.

What about the Activity (Rattus norvegicus [18]) of the same molecule?
Its Activity is “Active”.

What about the Activity [19] of the same molecule?
The Activity was “Non-Toxic”.

And the Activity [20]?
Its Activity is 0.012 mm2.

And the Activity [21]?
The Activity was 3.7 um.

What about the Activity [22] of the same molecule?
Its Activity is 0.12 g.
